Consider 7 compounds from ChEMBL document CHEMBL1138254, “Stereoselective synthesis and cytotoxicity of a cancer chemopreventive naphthoquinone from Tabebuia avellanedae” (Bioorg Med Chem Lett, 2007).

In one assay the test system is PC-3. Kind of assay: Cytotoxicity against human PC3 cells assessed as cell viability by tryptan blue staining method. The class given is functional, cell-based. Put shortly: (§1)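 Human cancer lines PC-3 (prostate), A549 (lung) and MCF-7 (breast) were treated with compound. Viability was assessed by Trypan blue staining, and EC50 is reported in µM.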
The next assay has as its system A549. Kind of assay: Cytotoxicity against human A549 cells assessed as cell viability by tryptan blue staining method. The format is functional, cell-based. Put shortly:
as §1

In the next assay the test system is MCF7. The assay can be described thus: Cytotoxicity against human MCF7 cells assessed as cell viability by tryptan blue staining method. The format is functional, cell-based. Put shortly:
as §1

The nature of assay [1]: Cytotoxicity against human Fb cells assessed as cell viability by tryptan blue staining method. The class given is cell-based. The method in brief:
(§2)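 Human normal cell lines were treated with compound: Fb (skin), Hc (liver), MPC-5 (lung) and IE (colon). Viability was assessed by Trypan blue staining, and EC50 is reported in µM.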

Assay [2] can be described thus: Cytotoxicity against human Hc cells assessed as cell viability by tryptan blue staining method. The class given is cell-based. Put shortly: as §2
Assay [3] can be described thus: Cytotoxicity against human MPC5 cells assessed as cell viability by tryptan blue staining method. The class given is cell-based. Particulars: MPC-5. Put shortly:
as §2

Assay [4] in a line: Cytotoxicity against human IE cells assessed as cell viability by tryptan blue staining method. The class given is cell-based. Put shortly: as §2
Assay [5] concerns Human gammaherpesvirus 4. Kind of assay: Inhibition of TPA-induced EBV-EA activation in Raji cells at 1000 mol ratio/TPA relative to control. The class given is functional. Put shortly:
(§3)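 TPA-induced EBV-EA activation in Raji cells, with TPA at 32 pmol and test agent at 1000, 500, 100 and 10 mol ratio/TPA. EA-positive cells are expressed relative to the positive control (TPA alone, 100%). An IC50 in µM is derived from the dose series. Curcumin served as the positive control substance.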

Assay [6] relates to Human gammaherpesvirus 4. Kind of assay: Inhibition of TPA-induced EBV-EA activation in Raji cells at 500 mol ratio/TPA relative to control. The format is functional. The method in brief: as §3
Assay [7] concerns Human gammaherpesvirus 4. Kind of assay: Inhibition of TPA-induced EBV-EA activation in Raji cells at 100 mol ratio/TPA relative to control. The format is functional. Put shortly: as §3
The test system of assay [8] is Human gammaherpesvirus 4. Kind of assay: Inhibition of TPA-induced EBV-EA activation in Raji cells at 10 mol ratio/TPA relative to control. The class given is functional. Put shortly:
as §3

Assay [9] has as its system Human gammaherpesvirus 4. Kind of assay: Inhibition of TPA-induced EBV-EA activation in Raji cells. The format is functional, organism-based. The note with it: human gammaherpesvirus 4, Raji. The method in brief:
as §3

In assay [10] the test system is Raji. Kind of assay: Cell viability in Raji cells at 1000 mol ratio/TPA by tryptan blue staining relative to control. The class given is functional, Homo sapiens. Put shortly:
(§4)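 Raji cells co-treated with test agent and 32 pmol TPA in the EBV-EA activation assay. Doses were 10, 100, 500 or 1000 mol ratio relative to TPA. Viability was scored by Trypan blue staining and given as percent of Raji cells viable.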

In assay [11] the test system is Raji. Kind of assay: Cell viability in Raji cells at 500 mol ratio/TPA by tryptan blue staining relative to control. The format is functional, Homo sapiens. Put shortly:
as §4

Assay [12] deals with Raji. The assay can be described thus: Cell viability in Raji cells at 100 mol ratio/TPA by tryptan blue staining relative to control. The format is functional, Homo sapiens. The method in brief: as §4
Assay [13] has as its system Raji. The assay can be described thus: Cell viability in Raji cells at 10 mol ratio/TPA by tryptan blue staining relative to control. The class given is functional, Homo sapiens. Put shortly:
as §4

SMILES strings stand for the structures.

Turning to `C[C@@H](O)c1cc2c(o1)C(=O)c1cccc(O)c1C2=O`, the EC50 – broadly, the concentration at which the effect is half-maximal – in the assay on PC-3 was determined as 0.93 µM; with A549, 3 µM; in the assay with MCF7 it was 9.3 µM; in assay [1], 39.7 µM; in assay [2], 29.8 µM; in [3] it was 65.9 µM. Moreover, the EC50 in assay [4] was 39.7 µM. In addition, the “EBV-EA positive cells %” value was found to be 0% with Human gammaherpesvirus 4 [5], 9.7% in the assay with Human gammaherpesvirus 4 [6], 24.7% with Human gammaherpesvirus 4 [7] and 59.4% in the assay with Human gammaherpesvirus 4 [8]. For the same compound, the IC50 – broadly, the midpoint of a concentration-inhibition curve – with Human gammaherpesvirus 4 [9] stood at 38.9 µM. Further, the Activity in the assay on Raji [10] is on record as 70%; in the assay with Raji [11], more than 80%; in the assay on Raji [12], more than 80%; with Raji [13], more than 80%.

With `CC(O)c1cc2c(o1)C(=O)c1cccc(O)c1C2=O` (centres undefined), the EC50 was 0.56 µM in the assay on PC-3; 3.24 µM in the assay on A549; 8.5 µM with MCF7; 45.4 µM in assay [1]; 89.3 µM in assay [2]; 89.3 µM in assay [3]. The EC50 in assay [4] was found to be 158 µM. Further, the “EBV-EA positive cells %” value in the assay with Human gammaherpesvirus 4 [5] turned out to be 0%; with Human gammaherpesvirus 4 [6], 6.2%; in the assay with Human gammaherpesvirus 4 [7] it was 20.7%; in the assay with Human gammaherpesvirus 4 [8] it was 52.9%. Further, the IC50 with Human gammaherpesvirus 4 [9] is 34.9 µM. Besides, the Activity is listed as 60% in the assay with Raji [10], 70% in the assay with Raji [11], more than 80% in the assay with Raji [12] and more than 80% with Raji [13].

Take `C[C@H](O)c1cc2c(o1)C(=O)c1cccc(O)c1C2=O`: the 50% effective concentration (EC50) was 0.14 µM in the assay with PC-3; 0.96 µM in the assay with A549; 3.5 µM in the assay with MCF7; 11.1 µM in assay [1]; 11.1 µM in assay [2]; 29.7 µM in assay [3]. In addition, the EC50 in assay [4] amounted to 54.5 µM. Also, the “EBV-EA positive cells %” value with Human gammaherpesvirus 4 [5] was 0%; in the assay on Human gammaherpesvirus 4 [6], 4.4%; with Human gammaherpesvirus 4 [7], 16.9%; in the assay with Human gammaherpesvirus 4 [8], 50%. Moreover, in the assay with Human gammaherpesvirus 4 [9], the IC50 is 33.2 µM. In addition, the Activity in the assay with Raji [10] is reported as 60%; in the assay with Raji [11], 60%; in the assay with Raji [12], more than 80%; in the assay on Raji [13], more than 80%.

In turn, `COc1cc(/C=C/C(=O)CC(=O)/C=C/c2ccc(O)c(OC)c2)ccc1O` [CURCUMIN] gave an IC50 in the assay with Human gammaherpesvirus 4 [9] of 345 µM.

In the case of `CC(C)=CCC1=C(O)C(=O)c2ccccc2C1=O` [LAPACHOL], the “EBV-EA positive cells %” value with Human gammaherpesvirus 4 [5] came to 8.9%; in the assay on Human gammaherpesvirus 4 [6] it was 32.8%; in the assay on Human gammaherpesvirus 4 [7], 65.2%; in the assay on Human gammaherpesvirus 4 [8] it was 86.6%. Also, the IC50 in the assay with Human gammaherpesvirus 4 [9] worked out at 311 µM. For the same compound, the Activity is reported as 50% in the assay with Raji [10], 60% in the assay with Raji [11], more than 80% in the assay on Raji [12] and more than 80% in the assay with Raji [13].

For the compound `CC1(C)CCC2=C(O1)c1ccccc1C(=O)C2=O` [LAPACHONE], the “EBV-EA positive cells %” value in the assay on Human gammaherpesvirus 4 [5] was found to be 4.7%; in the assay with Human gammaherpesvirus 4 [6], 21.7%; in the assay with Human gammaherpesvirus 4 [7], 50.4%; with Human gammaherpesvirus 4 [8] it was 73.1%. In addition, 210 µM corresponded to half-maximal inhibition in the assay on Human gammaherpesvirus 4 [9] (IC50). Moreover, the Activity in the assay on Raji [10] is listed as 50%; with Raji [11], more than 80%; in the assay on Raji [12] it was more than 80%; in the assay on Raji [13], more than 80%.

Regarding `CO[C@@]12[C@H](COC(N)=O)C3=C(C(=O)C(C)=C(N)C3=O)N1C[C@@H]1N[C@@H]12` [MITOMYCIN], the half-maximal effective concentration (EC50) in the assay with PC-3 turned out to be 0.14 µM; in the assay with A549, 0.43 µM; in the assay with MCF7, 0.96 µM; in assay [1], 0.93 µM; in [2], 1.46 µM; in assay [3], 2.1 µM. Moreover, in assay [4], the EC50 was 1.46 µM.
